Measurements collected from several papers.
Protocols differ between the studies behind these lines.
Organism: Candida albicans
Read-out: microbial growth

SMILES | technique | strain | time | notes | MIC
CC1=NN(CNc2ccccc2[N+](=O)[O-])C(=O)C1=NNn1c(-c2ccccc2)nc2ccccc2c1=O | broth dilution | – | – | – | 50.4 µM
N=C(N)NCc1ccc(NC(=O)C23CCC(C(=O)Nc4ccc(C5=CCN(C(=N)N)CC5)cc4)(CC2)CC3)cc1 | broth dilution | – | 48 h | clinical isolate | 0.2 µg/mL
OC(Cn1cncn1)(Cn1cncn1)c1ccc(F)cc1F | – | SC5314 | – | – | 2 µg/mL
O=C(CCc1cc(O)c(O)c(O)c1)NCCCCCCCC[P+](c1ccccc1)(c1ccccc1)c1ccccc1.[Br-] | broth dilution | ATCC90028 | 24 h | – | > 32 µg/mL
CC1=NN(CNc2c(O)c(S(=O)(=O)O)cc3ccccc23)C(=O)C1=NNn1c(-c2ccccc2)nc2ccccc2c1=O | broth dilution | – | – | – | 41.8 µM
O=C(Cc1ccc(O)c(O)c1)NCCCCCCCC[P+](c1ccccc1)(c1ccccc1)c1ccccc1.[Br-] | broth dilution | ATCC90028 | 24 h | – | > 32 µg/mL
NOCC(=O)O | – | SC5314 | – | – | 1000 µg/mL
OC(Cn1cncn1)(Cn1cncn1)c1ccc(F)cc1F | broth dilution | ATCC10231 | – | – | 1 µg/mL
O=C(CCc1ccc(O)c(O)c1)NCCCCCCCC[P+](c1ccccc1)(c1ccccc1)c1ccccc1.[Br-] | broth dilution | ATCC90028 | 24 h | – | > 32 µg/mL
CC1=NN(CNC(=O)c2ccccn2)C(=O)C1=NNn1c(-c2ccccc2)nc2ccccc2c1=O | broth dilution | – | – | – | 104 µM
CCOC(=O)c1nc2ccccc2c(=O)n1Cc1cn(-c2ccc(C)cc2)nn1 | broth dilution | ATCC90028 | – | – | 250 µg/mL
CC(=O)NCN1N=C(C)C(=NNn2c(-c3ccccc3)nc3ccccc3c2=O)C1=O | broth dilution | – | – | – | 120 µM
O=C(CCCCCC[P+](c1ccccc1)(c1ccccc1)c1ccccc1)Nc1cc(O)c(O)c(O)c1.[Br-] | broth dilution | ATCC90028 | 24 h | – | > 32 µg/mL
CC1=NN(CNc2ccc(Cl)cc2)C(=O)C1=NNn1c(-c2ccccc2)nc2ccccc2c1=O | broth dilution | – | – | – | 51.5 µM
COc1cc(-c2ccccc2)cc(C(C)C#Cc2c(C)nc(N)nc2N)c1 (racemic) | resazurin | – | – | – | 250 µM
